ChEMBL document CHEMBL4257520, “Design, synthesis and bioactivity investigation of tetrandrine derivatives as potential anti-cancer agents” (Medchemcomm, 2018)

Legend:
L02 = assay: Cytotoxicity against human HL7702 cells after 48 hrs by MTT assay; format: cell-based; settings: L02, 48 h
How it was run: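 Normal human liver HL7702 cells were assessed by MTT assay, with formazan absorbance as the read-out, to give an IC50 for cytotoxicity.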

PC-3 = assay: Antiproliferative activity against human PC3 cells after 48 hrs by MTT assay; format: functional, cell-based; settings: PC-3, 48 h
How it was run: (§1)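 MTT assay on human cancer lines held at 37 °C, 95% humidity, 5% CO2. Cells were exposed to compounds at 20.0–0.5 μM for 48 h, then washed twice with PBS. MTT (5 mg mL–1 in PBS) was added for 4 h at 37 °C, the formazan was dissolved in DMSO, and A490 was read. IC50 comes from replicate wells over three independent experiments.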

[1] = Antiproliferative activity against human WM9 cells after 48 hrs by MTT assay; format: functional, cell-based; settings: WM9, 48 h; how it was run: as §1
HEL = assay: Antiproliferative activity against HEL cells after 48 hrs by MTT assay; format: functional, cell-based; settings: Homo sapiens; how it was run: as §1
MDA-MB-231 = assay: Antiproliferative activity against human MDA-MB-231 cells after 48 hrs by MTT assay; format: functional, cell-based; settings: MDA-MB-231, 48 h; how it was run: as §1
K562 = assay: Antiproliferative activity against human K562 cells after 48 hrs by MTT assay; format: functional, cell-based; settings: K562, 48 h; how it was run: as §1

SMILES	IC50 (PC-3) [µM]	IC50 (MDA-MB-231) [µM]	IC50 (K562) [µM]	IC50 (L02) [µM]	IC50 [1] [µM]	IC50 (HEL) [µM]
COc1cccc(S(=O)(=O)Nc2cc(OC)c3cc2C[C@H]2c4c(cc(OC)c(OC)c4Oc4cc5c(cc4OC)CCN(C)[C@H]5Cc4ccc(cc4)O3)CCN2C)c1	3.99	4.56	3.22	28.2	4.11	8.59
COc1cc(NS(=O)(=O)c2ccccc2Cl)c2cc1Oc1ccc(cc1)C[C@H]1c3cc(c(OC)cc3CCN1C)Oc1c(OC)c(OC)cc3c1[C@H](C2)N(C)CC3	4.63	7.42	3.57	7.91	4.09	3.48
COc1cc(NS(=O)(=O)c2cccc([N+](=O)[O-])c2)c2cc1Oc1ccc(cc1)C[C@H]1c3cc(c(OC)cc3CCN1C)Oc1c(OC)c(OC)cc3c1[C@H](C2)N(C)CC3	1.94	6.37	1.78	10.1	3.36	2.17
COc1cc(NS(C)(=O)=O)c2cc1Oc1ccc(cc1)C[C@H]1c3cc(c(OC)cc3CCN1C)Oc1c(OC)c(OC)cc3c1[C@H](C2)N(C)CC3	3.37	5.67	3.57	14.7	2.58	2.6
COc1cc(NS(=O)(=O)c2ccccc2F)c2cc1Oc1ccc(cc1)C[C@H]1c3cc(c(OC)cc3CCN1C)Oc1c(OC)c(OC)cc3c1[C@H](C2)N(C)CC3	5.89	7.89	5.84	16.3	4.19	3.04
COc1cc(NS(=O)(=O)c2ccc(Cl)nc2)c2cc1Oc1ccc(cc1)C[C@H]1c3cc(c(OC)cc3CCN1C)Oc1c(OC)c(OC)cc3c1[C@H](C2)N(C)CC3	5.76	6.84	5.95	19.5	7.93	6.01
COc1cc([N+](=O)[O-])c2cc1Oc1ccc(cc1)C[C@H]1c3cc(c(OC)cc3CCN1C)Oc1c(OC)c(OC)cc3c1[C@H](C2)N(C)CC3	6.81	11.3	9.05	–	12.1	7.36
COc1cc(NS(=O)(=O)c2ccccc2[N+](=O)[O-])c2cc1Oc1ccc(cc1)C[C@H]1c3cc(c(OC)cc3CCN1C)Oc1c(OC)c(OC)cc3c1[C@H](C2)N(C)CC3	7.3	2.51	5.05	16.2	3.26	5.72
COc1ccc2cc1Oc1ccc(cc1)C[C@H]1c3cc(c(OC)cc3CCN1C)Oc1c(OC)c(OC)cc3c1[C@H](C2)N(C)CC3 [FANCHININ]	5.86	8.94	11.8	44.2	6.1	7.45
COc1cc(NS(=O)(=O)c2c(C)cc(C)cc2C)c2cc1Oc1ccc(cc1)C[C@H]1c3cc(c(OC)cc3CCN1C)Oc1c(OC)c(OC)cc3c1[C@H](C2)N(C)CC3	3.29	5.31	3.24	21.2	4.16	4.81
CCCS(=O)(=O)Nc1cc(OC)c2cc1C[C@H]1c3c(cc(OC)c(OC)c3Oc3cc4c(cc3OC)CCN(C)[C@H]4Cc3ccc(cc3)O2)CCN1C	6.64	5.12	4.14	12.5	4.03	6
COc1cc(NS(=O)(=O)c2cccc3cccnc23)c2cc1Oc1ccc(cc1)C[C@H]1c3cc(c(OC)cc3CCN1C)Oc1c(OC)c(OC)cc3c1[C@H](C2)N(C)CC3	4.3	6.26	1.39	12.7	4.53	2.85
COc1cc(NS(=O)(=O)c2cc(Cl)cc(Cl)c2)c2cc1Oc1ccc(cc1)C[C@H]1c3cc(c(OC)cc3CCN1C)Oc1c(OC)c(OC)cc3c1[C@H](C2)N(C)CC3	3.41	3.88	1.47	13.7	3.7	5.68
COc1cc(N)c2cc1Oc1ccc(cc1)C[C@H]1c3cc(c(OC)cc3CCN1C)Oc1c(OC)c(OC)cc3c1[C@H](C2)N(C)CC3	2.67	3.55	3	–	6.36	6.66
CCCCS(=O)(=O)Nc1cc(OC)c2cc1C[C@H]1c3c(cc(OC)c(OC)c3Oc3cc4c(cc3OC)CCN(C)[C@H]4Cc3ccc(cc3)O2)CCN1C	5.19	5.33	7.26	22.5	6.35	6.77
COc1cc(NS(=O)(=O)c2c(C(C)C)cc(C(C)C)cc2C(C)C)c2cc1Oc1ccc(cc1)C[C@H]1c3cc(c(OC)cc3CCN1C)Oc1c(OC)c(OC)cc3c1[C@H](C2)N(C)CC3	5.46	5.43	6.76	32.1	2.13	5.31
CC[C@]1(O)C[C@H]2CN(CCc3c([nH]c4ccccc34)[C@@](C(=O)OC)(c3cc4c(cc3OC)N(C=O)[C@H]3[C@@](O)(C(=O)OC)[C@H](OC(C)=O)[C@]5(CC)C=CCN6CC[C@]43[C@@H]65)C2)C1 [VINCRISTINE]	5.31	9.86	5.36	–	4.28	5.97
COc1cc(NS(=O)(=O)C(F)(F)F)c2cc1Oc1ccc(cc1)C[C@H]1c3cc(c(OC)cc3CCN1C)Oc1c(OC)c(OC)cc3c1[C@H](C2)N(C)CC3	5.57	6.69	7.12	18.6	5.8	5.83

Continued, in another order:

IC50 (PC-3) [µM]	IC50 (MDA-MB-231) [µM]	IC50 (K562) [µM]	SMILES	IC50 (L02) [µM]	IC50 [1] [µM]	IC50 (HEL) [µM]
4.75	6.61	3.47	COc1cc(NS(=O)(=O)c2ccc(NC(C)=O)cc2)c2cc1Oc1ccc(cc1)C[C@H]1c3cc(c(OC)cc3CCN1C)Oc1c(OC)c(OC)cc3c1[C@H](C2)N(C)CC3	17.5	3.31	10.8
3.98	5.6	3.72	COc1cc(NS(=O)(=O)c2ccc(Br)cc2)c2cc1Oc1ccc(cc1)C[C@H]1c3cc(c(OC)cc3CCN1C)Oc1c(OC)c(OC)cc3c1[C@H](C2)N(C)CC3	9.38	8.51	3.83
2.97	4.81	2.67	COc1cc(NS(=O)(=O)c2ccc(Cl)cc2)c2cc1Oc1ccc(cc1)C[C@H]1c3cc(c(OC)cc3CCN1C)Oc1c(OC)c(OC)cc3c1[C@H](C2)N(C)CC3	17.1	3.73	2.59
4.44	7.48	3.07	COc1cc(NS(=O)(=O)c2ccccc2)c2cc1Oc1ccc(cc1)C[C@H]1c3cc(c(OC)cc3CCN1C)Oc1c(OC)c(OC)cc3c1[C@H](C2)N(C)CC3	13.5	1.98	3.87
3.47	3.81	1.46	COc1cc(NS(=O)(=O)c2cccc(Br)c2)c2cc1Oc1ccc(cc1)C[C@H]1c3cc(c(OC)cc3CCN1C)Oc1c(OC)c(OC)cc3c1[C@H](C2)N(C)CC3	8.73	1.68	2.9
3.81	6.55	3.61	COc1cc(NS(=O)(=O)c2ccc(C(F)(F)F)cc2)c2cc1Oc1ccc(cc1)C[C@H]1c3cc(c(OC)cc3CCN1C)Oc1c(OC)c(OC)cc3c1[C@H](C2)N(C)CC3	8.11	4.43	2.87
3.24	7.79	3.28	COc1cc(NS(=O)(=O)c2ccc(F)cc2)c2cc1Oc1ccc(cc1)C[C@H]1c3cc(c(OC)cc3CCN1C)Oc1c(OC)c(OC)cc3c1[C@H](C2)N(C)CC3	12.1	4.33	1.57
4.86	5.25	3.19	COc1cc(NS(=O)(=O)c2ccc(C(C)(C)C)cc2)c2cc1Oc1ccc(cc1)C[C@H]1c3cc(c(OC)cc3CCN1C)Oc1c(OC)c(OC)cc3c1[C@H](C2)N(C)CC3	26.2	4.07	9.58
4.44	7.12	4.03	COc1cc(NS(=O)(=O)c2ccc([N+](=O)[O-])cc2)c2cc1Oc1ccc(cc1)C[C@H]1c3cc(c(OC)cc3CCN1C)Oc1c(OC)c(OC)cc3c1[C@H](C2)N(C)CC3	14.1	4.24	3.68
